TRPC4 agonist – activators of mouse TRPC4 channel, primary screen, Fluo4 calcium, HEK293 TRPC4beta/mu-opioid cells | 310,000 compounds, 0.49% hits | Fluo4 calcium fluorescence; active compounds read high | B-score at 10 µM | AID 2237, 2010 | Short transient receptor potential channel 4 (Mus musculus), Q9QUQ5;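 active = B-score above 5 SD of library B-scores, and initial fluorescence ratio not above library mean plus 5 SD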;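 also: positive B-score marks a calcium rise read as TRPC4 activation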
Target sequence (Q9QUQ5 whole entry, looked up): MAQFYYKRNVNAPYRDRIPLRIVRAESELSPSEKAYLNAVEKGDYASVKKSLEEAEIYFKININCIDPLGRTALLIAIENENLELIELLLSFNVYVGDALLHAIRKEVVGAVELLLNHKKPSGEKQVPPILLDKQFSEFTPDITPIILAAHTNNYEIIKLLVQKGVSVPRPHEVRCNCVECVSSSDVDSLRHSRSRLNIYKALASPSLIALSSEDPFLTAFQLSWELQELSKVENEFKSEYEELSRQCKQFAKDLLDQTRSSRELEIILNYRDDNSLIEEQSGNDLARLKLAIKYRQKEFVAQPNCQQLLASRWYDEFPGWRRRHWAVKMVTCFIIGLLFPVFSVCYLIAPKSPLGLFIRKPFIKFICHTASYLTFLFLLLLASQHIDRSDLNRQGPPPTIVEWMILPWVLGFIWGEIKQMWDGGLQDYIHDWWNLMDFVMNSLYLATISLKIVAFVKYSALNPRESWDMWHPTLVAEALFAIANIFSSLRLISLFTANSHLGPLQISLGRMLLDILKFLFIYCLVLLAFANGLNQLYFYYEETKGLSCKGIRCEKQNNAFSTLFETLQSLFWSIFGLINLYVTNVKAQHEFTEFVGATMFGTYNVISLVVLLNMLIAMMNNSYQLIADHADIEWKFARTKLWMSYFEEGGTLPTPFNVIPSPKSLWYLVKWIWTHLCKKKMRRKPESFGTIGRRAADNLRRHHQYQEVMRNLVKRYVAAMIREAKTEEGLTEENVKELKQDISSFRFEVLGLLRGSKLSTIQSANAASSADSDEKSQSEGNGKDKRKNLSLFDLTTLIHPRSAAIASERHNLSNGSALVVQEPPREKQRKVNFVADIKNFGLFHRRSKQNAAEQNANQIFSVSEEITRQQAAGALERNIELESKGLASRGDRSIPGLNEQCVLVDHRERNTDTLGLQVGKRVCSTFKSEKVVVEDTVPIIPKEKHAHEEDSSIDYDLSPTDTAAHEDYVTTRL
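Material: TRPC4beta and mu-opioid receptor HEK293 stable cells | Incubation: 45 min room-temperature Fluo4 loading, 110 s read | Detection: Kinetic Fluo4 calcium fluorescence | Measure: Integrated baseline-normalised fluorescence ratio, converted to per-well B score | Benchmarks: Low control buffer alone, high control maximal DAMGO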
TRPC4 inh – inhibitors of mouse TRPC4 channel, primary screen, Fluo4 calcium, HEK293 TRPC4beta/mu-opioid cells. DAMGO-evoked Fluo4 calcium flux; active compounds read low. B-score at 10 µM. 300,000 compounds, 0.39% hits;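 active = B-score over 3 SD under the library average, no early fluorescence shift, positive overall ratio signal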
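test system = HEK293 cells with stable TRPC4beta plus mu-opioid receptor expression | detection = Fluo4 Ca2+ flux fluorescence | read-out = integrated fluorescence ratio relative to baseline, converted to per-well B score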
TRPC4 PAM – positive allosteric modulators of TRPC4, primary screen, cell-based, mouse TRPC4beta, HEK293 mu-opioid, Fluo-4 calcium; Short transient receptor potential channel 4 (Mus musculus), Q9QUQ5; AID 2227, 2009; B-score at 10 µM; 310,000 compounds, 0.42% hits; DAMGO EC20, Fluo-4 Ca2+ flux; active compounds read high;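 active = B-score of calcium response area above 5 SD of library B-scores, with initial fluorescence ratio within 5 SD of library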
TRPC6 inhibitor – mouse TRPC6 channel inhibitors, primary screen, cell-based, HEK293, membrane potential dye. Short transient receptor potential channel 6 (Mus musculus), Q61143. ACh-evoked depolarization; active compounds read low. 310,000 compounds, 1.1% hits. B-score at 10 µM;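 active = B-score under library mean minus 3 SD, initial fluorescence not abnormally high, positive integrated signal ratio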;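 also: B-score derived from integrated fluorescence ratio over the kinetic read; more negative B-score means stronger inhibition of depolarization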
Kir21 inh – inhibitors of mouse Kir2.1 inward-rectifier potassium channel; 310,000 compounds, 0.85% hits; AID 1672, 2009; HEK293-Kir2.1, FluxOR thallium flux fluorescence; active compounds read low; Inward rectifier potassium channel 2 (Mus musculus), P35561; B-score at 10 µM;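 active = fluorescence ratio B-score at or below minus 3 SD of library scores, with starting-brightness B-score within 2 SD, cut at about -4.2 in these data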;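 also: channel flux triggered by added potassium and thallium sulfate stimulus; B-score of peak minus minimum fluorescence over baseline after thallium stimulus; more negative B-score means stronger Kir2.1 block with less thallium influx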
TRPC6 act – mouse TRPC6 channel activators, primary screen, cell-based, HEK293, membrane potential dye; B-score at 10 µM; AID 2550, 2010; HEK293-TRPC6 membrane potential dye fluorescence; active compounds read high; Short transient receptor potential channel 6 (Mus musculus), Q61143; 310,000 compounds, 0.13% hits;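 active = B-score of the integrated fluorescence ratio above library mean plus 3 SD, and starting fluorescence ratio within library mean plus 5 SD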;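 also: higher score means more depolarization so channel activation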
HEK293 MPD ctr – parental HEK293 membrane potential modulation, confirmation, counter-screen for TRPC6 modulator project, cell-based. AID 488924, 2010. 2,400 compounds, 51% hits. membrane potential dye fluorescence. membrane potential signal change, % at 10 µM. shares compounds with TRPC6 inhibitor;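 active = membrane potential signal moves up or down beyond 5 SD from buffer-only wells, on both duplicate plates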
HEK293 MPD ctr 2 – second counter-screen for TRPC6 modulators: effect in parental HEK293 cells; shares compounds with TRPC6 inhibitor; membrane potential dye fluorescence; after compound, maximal acetylcholine stimulation; inhibition, % at 10 µM; 2,400 compounds, 14% hits;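 active = membrane potential signal drops by more than 5 SD from the mean control signal, in both duplicate plates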
TRPC4 ctr mod – TRPC4 modulation by TRPC6 hit compounds, confirmation, selectivity assay for TRPC6 modulator project, cell-based, HEK293 TRPC4/mu-opioid, membrane potential dye, mouse | 2,400 compounds, 69% hits | membrane potential fluorescence | percent change from control (negative = decrease, positive = increase), % at 10 µM | AID 488927, 2010 | shares compounds with TRPC6 inhibitor;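 active = membrane potential signal moved up or down beyond 5 SD of buffer control wells, in both duplicate plates, actives on both sides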
TRPC4/MOR inh 2 – second selectivity test of TRPC6 modulators against mouse TRPC4. shares compounds with TRPC6 inhibitor. HEK293 TRPC4/mu-opioid, membrane potential dye fluorescence; stimulated with maximal-effect DAMGO. inhibition, % at 10 µM. 2,400 compounds, 55% hits. AID 488928;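 active = drop in membrane potential signal beyond 5 SD of the control wells in both duplicate plates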;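 also: TRPC4 counter screen for TRPC6 hits run under conditions tuned for TRPC6 not TRPC4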
TRPC6 block conf – mouse TRPC6 channel inhibitors, confirmation, HEK293 cells, membrane potential dye, duplicate | 3,300 compounds, 43% hits | inhibition, % at 10 µM | ACh-evoked depolarization | shares compounds with TRPC6 inhibitor;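 active = fluorescence ratio falls more than 5 SD below the full-stimulation control mean, in both duplicate runs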;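 also: integrated fluorescence ratio of peak minus minimum over baseline after agonist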
TRPC6 act conf – mouse TRPC6 channel activators, confirmation, HEK293 cells, membrane potential dye, duplicate | shares compounds with TRPC6 inhibitor | HEK293-TRPC6 membrane potential dye fluorescence, FDSS | activation, % at 10 µM | 2,800 compounds, 11% hits | AID 488961, 2010;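 active = ratio signal rise beyond 5 SD above unstimulated control wells' mean, seen in both duplicate runs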
Each line names hits and unclear results; the compound was inactive in the other large screens (follow-up assays come after a bar, where shown). Only some compounds are listed: those with a hit (about 2.9% of all), similar ones and a draw of the others.

CCCC(=O)NC(c1ccc(C(C)C)cc1)c1ccc2cccnc2c1O (stereo unspecified)	TRPC6 inhibitor -6.4 | HEK293 MPD ctr inactive | HEK293 MPD ctr 2 inactive | TRPC4 ctr mod inactive | TRPC4/MOR inh 2 inactive | TRPC6 block conf inactive | TRPC6 act conf inactive
CC(=O)c1c(Cl)nc2cccc3c2c1-c1ccccc1C3=O	none
CCOC(=O)Cn1c(=N)n(CCOc2ccc3ccccc3c2)c2ccccc21	TRPC6 inhibitor -5.3, Kir21 inh -11 | HEK293 MPD ctr inactive | HEK293 MPD ctr 2 inactive | TRPC4 ctr mod inactive | TRPC4/MOR inh 2 70% | TRPC6 block conf 40% | TRPC6 act conf inactive
CCCNCC1C(Oc2ccc(Cl)cc2Cl)C(=O)N1c1cccc(C)c1C (stereo unspecified)	none
COc1ccc(OC)c2c(C)cc(NCCN3CCOCC3)nc12	TRPC6 inhibitor -8.9 | HEK293 MPD ctr -276% | HEK293 MPD ctr 2 70% | TRPC4 ctr mod -36% | TRPC4/MOR inh 2 68% | TRPC6 block conf 72% | TRPC6 act conf inactive
CCOC(=O)C1CCCN(C(=O)c2sc3nc(C)nc(N(CC)CC)c3c2C)C1 (stereo unspecified)	TRPC6 inhibitor -5.2 | HEK293 MPD ctr 110% | HEK293 MPD ctr 2 inactive | TRPC4 ctr mod 22% | TRPC4/MOR inh 2 36% | TRPC6 block conf 38%
COc1ccc(CCn2c(=N)c(C(=O)NC3CCCC3)cc3c(=O)n4ccccc4nc32)cc1	TRPC6 inhibitor -6.5 | HEK293 MPD ctr 169% | HEK293 MPD ctr 2 114% | TRPC4 ctr mod 26% | TRPC4/MOR inh 2 86% | TRPC6 block conf 64% | TRPC6 act conf inactive
O=C(NCc1ccccc1)C(c1ccc(F)cc1)N(C(=O)c1csnn1)C1CCCC1 (stereo unspecified)	none
CN(CC(=O)NCCc1ccc(F)cc1)Cc1ccccc1	none
CCOc1cc(N(CC)CC)ccc1/C=C(/C#N)c1nc2ccccc2[nH]1	TRPC4 agonist 126, TRPC6 act 16 | HEK293 MPD ctr 295% | HEK293 MPD ctr 2 inactive | TRPC4 ctr mod 46% | TRPC4/MOR inh 2 inactive | TRPC6 block conf inactive | TRPC6 act conf 48%

High-throughput results from PubChem BioAssay.
